{"source": "ChEMBL document CHEMBL4725360", "about": "“Optimization of Acetazolamide-Based Scaffold as Potent Inhibitors of Vancomycin-Resistant Enterococcus” (J Med Chem, 2020)", "key": {"Enterococcus faecium [1]": {"test_system": "Enterococcus faecium", "test": "Antibacterial activity against Enterococcus faecium HM965 incubated for 18 to 20 hrs under aerobic condition by CLSI protocol based broth microdilution assay", "type": "functional", "settings": "time hrs 18-20", "summary_of_the_method": "(§1)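 Broth microdilution per CLSI. Strains grown aerobically overnight on trypticase soy agar at 37 °C. Inoculum set to 0.5 McFarland, diluted in trypticase soy broth to about 5 × 10⁵ CFU/mL. Agents serially diluted, plates incubated aerobically at 37 °C for 18–20 h. MIC is the lowest concentration with no visible growth. Compound stocks 10 mg/mL in DMSO.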"}, "Enterococcus faecium [2]": {"test_system": "Enterococcus faecium", "test": "Antibacterial activity against Enterococcus faecium HM968 incubated for 18 to 20 hrs under aerobic condition by CLSI protocol based broth microdilution assay", "type": "functional", "settings": "time hrs 18-20", "summary_of_the_method": "as §1"}, "Enterococcus faecium [3]": {"test_system": "Enterococcus faecium", "test": "Antibacterial activity against Enterococcus faecium NR-28978 incubated for 18 to 20 hrs under aerobic condition by CLSI protocol based broth microdilution assay", "type": "functional", "settings": "time hrs 18-20", "summary_of_the_method": "as §1"}, "Enterococcus faecium [4]": {"test_system": "Enterococcus faecium", "test": "Antibacterial activity against Enterococcus faecium NR-31903 incubated for 18 to 20 hrs under aerobic condition by CLSI protocol based broth microdilution assay", "type": "functional", "settings": "time hrs 18-20", "summary_of_the_method": "as §1"}, "Enterococcus faecium [5]": {"test_system": "Enterococcus faecium", "test": "Antibacterial activity against Enterococcus faecium NR-32065 incubated for 18 to 20 hrs under aerobic condition by CLSI protocol based broth microdilution assay", "type": "functional", "settings": "time hrs 18-20", "summary_of_the_method": "as §1"}, "Enterococcus faecium [6]": {"test_system": "Enterococcus faecium", "test": "Antibacterial activity against Enterococcus faecium NR-31914 incubated for 18 to 20 hrs under aerobic condition by CLSI protocol based broth microdilution assay", "type": "functional", "settings": "time hrs 18-20", "summary_of_the_method": "as §1"}, "Enterococcus faecium [7]": {"test_system": "Enterococcus faecium", "test": "Antibacterial activity against Enterococcus faecium NR-31916 incubated for 18 to 20 hrs under aerobic condition by CLSI protocol based broth microdilution assay", "type": "functional", "settings": "time hrs 18-20", "summary_of_the_method": "as §1"}, "Enterococcus faecium [8]": {"test_system": "Enterococcus faecium", "test": "Antibacterial activity against Enterococcus faecium NR-32052 incubated for 18 to 20 hrs under aerobic condition by CLSI protocol based broth microdilution assay", "type": "functional", "settings": "time hrs 18-20", "summary_of_the_method": "as §1"}, "Enterococcus faecium [9]": {"test_system": "Enterococcus faecium", "test": "Antibacterial activity against Enterococcus faecium NR-31971 incubated for 18 to 20 hrs under aerobic condition by CLSI protocol based broth microdilution assay", "type": "functional", "settings": "time hrs 18-20", "summary_of_the_method": "as §1"}, "Enterococcus faecalis [10]": {"test_system": "Enterococcus faecalis", "test": "Antibacterial activity against Enterococcus faecalis HM-335 incubated for 18 to 20 hrs under aerobic condition by CLSI protocol based broth microdilution assay", "type": "functional", "settings": "time hrs 18-20", "summary_of_the_method": "as §1"}, "Enterococcus faecalis [11]": {"test_system": "Enterococcus faecalis", "test": "Antibacterial activity against Enterococcus faecalis HM-334 incubated for 18 to 20 hrs under aerobic condition by CLSI protocol based broth microdilution assay", "type": "functional", "settings": "time hrs 18-20", "summary_of_the_method": "as §1"}, "Enterococcus faecalis [12]": {"test_system": "Enterococcus faecalis", "test": "Antibacterial activity against Enterococcus faecalis NR-31975 incubated for 18 to 20 hrs under aerobic condition by CLSI protocol based broth microdilution assay", "type": "functional, organism-based", "settings": "time hrs 18-20", "summary_of_the_method": "as §1"}, "Enterococcus faecalis [13]": {"test_system": "Enterococcus faecalis", "test": "Antibacterial activity against Enterococcus faecalis NR-31970 incubated for 18 to 20 hrs under aerobic condition by CLSI protocol based broth microdilution assay", "type": "functional, organism-based", "settings": "time hrs 18-20", "summary_of_the_method": "as §1"}, "Caco-2": {"test_system": "Caco-2", "test": "Cytotoxicity against human Caco2 cells at 128 ug/ml incubated for 2 hrs by MTS assay", "type": "cell-based", "settings": "caco-2, 2 h, dose 128 µg/ml", "summary_of_the_method": "(§2)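 Caco-2 cells maintained in DMEM with 10% FBS, non-essential amino acids and penicillin-streptomycin at 37 °C, 5% CO₂. Compound exposure for 2 h in serum-free medium at several concentrations; DMSO-matched controls. Viability expressed relative to DMSO controls (mean ± SD), and CC₅₀ derived.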"}, "[14]": {"test": "Cytotoxicity against human Caco2 cells incubated for 2 hrs by MTS assay", "type": "cell-based", "settings": "Caco-2 cells", "summary_of_the_method": "as §2"}, "Enterococcus faecium [15]": {"test_system": "Enterococcus faecium", "test": "Inhibition of carbonic anhydrase in Enterococcus faecium ATCC 700221 assessed as antibacterial activity incubated for 18 to 20 hrs in presence of ambient air by CLSI protocol based broth microdilution assay", "settings": "time hrs 18-20", "summary_of_the_method": "(§3)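 CLSI broth microdilution: inoculum about 5 × 10⁵ CFU/mL in trypticase soy broth with serial dilutions of agents. Paired plates incubated at 37 °C for 18–20 h, one set in ambient air (\"normal\"), the other under 5% CO₂. MIC is the lowest concentration completely inhibiting visible growth.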"}, "Enterococcus faecium [16]": {"test_system": "Enterococcus faecium", "test": "Inhibition of carbonic anhydrase in Enterococcus faecium ATCC 700221 assessed as antibacterial activity incubated for 18 to 20 hrs in presence of 5% CO2 by CLSI protocol based broth microdilution assay", "settings": "time hrs 18-20", "summary_of_the_method": "as §3"}, "Enterococcus faecium [17]": {"test_system": "Enterococcus faecium", "test": "Bacteriostatic activity against Enterococcus faecium ATCC 700221 assessed as reduction in bacterial burden at 5 times MIC preincubated for 24 hrs followed by replating on soya agar plates and measured after 16 hrs by time-kill assay", "type": "functional, organism-based", "summary_of_the_method": "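E. faecium ATCC 700221 overnight culture diluted in trypticase soy broth to 3.5 × 10⁶ CFU/mL. […] Samples taken at 2, 4, 6, 8, 12 and 24 h, diluted in PBS and plated on trypticase soy agar. Colonies counted after 16 h at 37 °C. Detection limit 100 CFU/mL. Two-way ANOVA with Dunnett's test.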"}, "[18]": {"test": "Aqueous solubility of compound in pH 7.4 PBS measured at 24 hrs by HPLC analysis", "type": "physicochemical", "settings": "buffer, pH 7.4, 24 h", "summary_of_the_method": "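HPLC principal-peak area of the buffer sample compared with a 200 μM calibration standard in methanol/water 60/40.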"}, "[19]": {"test": "Apparent permeability across apical to basolateral side in human Caco2 cells", "type": "ADME, cell-based", "settings": "caco-2", "summary_of_the_method": "(§4)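 Bi-directional Caco-2 monolayer permeability, run at Eurofins: donor at pH 6.5, receiver at pH 7.4, both A→B and B→A. Papp derived from receiver concentration at the end point, incubation time, monolayer area and mid-point donor concentration. Concentrations taken as peak areas.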"}, "[20]": {"test": "Apparent permeability across basolateral to apical side in human Caco2 cells", "type": "ADME, cell-based", "settings": "caco-2", "summary_of_the_method": "as §4"}, "[21]": {"test": "Metabolic stability in human liver microsomes assessed as compound remaining measured after 60 mins", "type": "ADME, Microsome", "settings": "1 h", "summary_of_the_method": "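Human liver microsomes at 0.1 mg/mL, 37 °C. Percent parent remaining at 60 min, mean of 2 replicates.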"}, "[22]": {"test": "Half life in human liver microsomes after 60 mins", "type": "ADME, Microsome", "settings": "1 h"}, "[23]": {"test": "Tmax in ICR mouse at 10 mg/kg, po administered via gavage and measured after 10 to 1440 mins by LC/MS/MS analysis", "type": "ADME, organism-based", "settings": "in vivo, time 10-1440 min", "summary_of_the_method": "(§5)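 Male ICR mice, 10 mg/kg single oral gavage; n = 3 mice per time point, 8 time points from 10 to 1440 min. Plasma taken by cardiac puncture and mixed with buffer containing oxybutynin internal standard. Samples diluted with acetonitrile, then LC/MS/MS on C18 with acetonitrile/water–formic acid mobile phases in MRM mode. Concentration read off a standard curve.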"}, "[24]": {"test": "Plasma concentration in ICR mouse at 10 mg/kg, po administered via gavage and measured after 10 to 1440 mins by LC/MS/MS analysis", "type": "ADME, organism-based", "settings": "in vivo, time 10-1440 min", "summary_of_the_method": "as §5"}, "[25]": {"test": "Cmax in ICR mouse at 10 mg/kg, po administered via gavage and measured after 30 mins by LC/MS/MS analysis", "type": "ADME, organism-based", "set-up": "route oral, dose 10 mg/kg, time 10-1440", "settings": "in vivo, 0.5 h", "summary_of_the_method": "as §5"}, "[26]": {"test": "AUC(0 to infinity) in ICR mouse at 10 mg/kg, po administered via gavage and measured after 10 to 1440 mins by LC/MS/MS analysis", "type": "ADME, organism-based", "set-up": "route oral, dose 10 mg/kg, time 10-1440", "settings": "in vivo", "summary_of_the_method": "as §5"}, "[27]": {"test": "Dose normalized AUC in ICR mouse at 10 mg/kg, po administered via gavage and measured after 10 to 1440 mins by LC/MS/MS analysis", "type": "ADME, organism-based", "settings": "in vivo, time 10-1440 min", "summary_of_the_method": "as §5"}, "[28]": {"test": "MRT in ICR mouse at 10 mg/kg, po administered via gavage and measured after 10 to 1440 mins by LC/MS/MS analysis", "type": "ADME, organism-based", "settings": "in vivo, time 10-1440 min", "summary_of_the_method": "as §5"}, "[29]": {"test": "Drug excretion in ICR mouse at 10 mg/kg, po administered via gavage and measured after 1440 mins by LC/MS/MS analysis", "type": "ADME, organism-based", "settings": "in vivo, read-out: Drug excretion"}, "Enterococcus faecium [30]": {"test_system": "Enterococcus faecium", "test": "Antibacterial activity against Enterococcus faecium NR-31972 incubated for 18 to 20 hrs under aerobic condition by CLSI protocol based broth microdilution assay", "type": "functional", "settings": "time hrs 18-20", "summary_of_the_method": "as §1"}}, "note": "Active and inactive are the calls of the source. The rule behind the calls is not given here."}
{"smiles": "NS(=O)(=O)c1nnc(NC(=O)CCC2CCCCC2)s1", "values": [{"measurement": "MIC", "setting": "Enterococcus faecium [1]", "value": 7, "unit": "ng/mL"}, {"measurement": "MIC", "setting": "Enterococcus faecium [2]", "value": 0.03, "unit": "µg/mL"}, {"measurement": "MIC", "setting": "Enterococcus faecium [3]", "value": 0.06, "unit": "µg/mL"}, {"measurement": "MIC", "setting": "Enterococcus faecium [4]", "value": 0.015, "unit": "µg/mL"}, {"measurement": "MIC", "setting": "Enterococcus faecium [5]", "value": 0.015, "unit": "µg/mL"}, {"measurement": "MIC", "setting": "Enterococcus faecium [6]", "value": 0.03, "unit": "µg/mL"}, {"measurement": "MIC", "setting": "Enterococcus faecium [7]", "value": 0.03, "unit": "µg/mL"}, {"measurement": "MIC", "setting": "Enterococcus faecium [8]", "value": 0.015, "unit": "µg/mL"}, {"measurement": "MIC", "setting": "Enterococcus faecium [9]", "value": 7, "unit": "ng/mL"}, {"measurement": "MIC", "setting": "Enterococcus faecalis [10]", "value": 0.03, "unit": "µg/mL"}, {"measurement": "MIC", "setting": "Enterococcus faecalis [11]", "value": 7, "unit": "ng/mL"}, {"measurement": "Activity", "setting": "Enterococcus faecalis [12]", "value": "Active"}, {"measurement": "Activity", "setting": "Enterococcus faecalis [13]", "value": "Active"}, {"measurement": "Activity", "setting": "Caco-2", "value": "Non-Toxic"}, {"measurement": "CC50 at 2 h", "setting": "[14]", "value": "> 128", "unit": "µg/mL"}, {"measurement": "inhibition", "setting": "Enterococcus faecium [15]", "value": "Active"}, {"measurement": "inhibition", "setting": "Enterococcus faecium [16]", "value": "inactive"}, {"measurement": "Activity", "setting": "Enterococcus faecium [17]", "value": "Active"}, {"measurement": "solubility", "setting": "[18]", "value": 32.8, "unit": "µM"}, {"measurement": "Papp", "setting": "[19]", "value": "6.5 10^-6 cm/s"}, {"measurement": "Papp", "setting": "[20]", "value": "14.1 10^-6 cm/s"}, {"measurement": "Stabilty", "setting": "[21]", "value": 62, "unit": "%"}, {"measurement": "t1/2", "setting": "[22]", "value": 74, "unit": "min"}, {"measurement": "Tmax", "setting": "[23]", "value": 30, "unit": "min"}, {"measurement": "Cp", "setting": "[24]", "value": 184, "unit": "ng/mL"}, {"measurement": "Cmax", "setting": "[25]", "value": 456, "unit": "ng/mL"}, {"measurement": "AUC(0-inf)", "setting": "[26]", "value": 562, "unit": "ng·h/mL"}, {"measurement": "AUC/dose", "setting": "[27]", "value": 56, "unit": "kg·ng·h/mL/mg"}, {"measurement": "MRT", "setting": "[28]", "value": 1.35, "unit": "h"}, {"measurement": "dose excreted at 24 h", "setting": "[29]", "value": 100, "unit": "%"}, {"measurement": "MIC", "setting": "Enterococcus faecium [30]", "value": 0.015, "unit": "µg/mL"}]}
